How the values were obtained:
Details in all cases: stereoisomer not certain
UniProt A2ATE5 = molecular target: T1, UniProt A2ATE5
T1 sequence (whole entry): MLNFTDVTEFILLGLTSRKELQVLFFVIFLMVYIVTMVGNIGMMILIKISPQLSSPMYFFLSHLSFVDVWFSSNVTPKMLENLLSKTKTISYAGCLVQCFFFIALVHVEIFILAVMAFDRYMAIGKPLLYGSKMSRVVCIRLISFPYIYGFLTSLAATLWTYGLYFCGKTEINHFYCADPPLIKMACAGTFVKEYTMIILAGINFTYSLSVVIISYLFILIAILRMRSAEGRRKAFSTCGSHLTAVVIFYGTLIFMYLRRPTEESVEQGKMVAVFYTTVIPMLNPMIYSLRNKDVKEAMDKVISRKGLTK
Procedure, shortened: (§1)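 Whether a receptor–molecule pair is responsive (active) rests on the original authors' judgment that its measured signal was statistically different from baseline. Pairs without that judgment are non-responsive (inactive). Sources used varied assay methods, commonly transient luciferase assays in mammalian cell lines.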

UniProt A2AVB0 = molecular target: T2, UniProt A2AVB0
T2 sequence (whole entry): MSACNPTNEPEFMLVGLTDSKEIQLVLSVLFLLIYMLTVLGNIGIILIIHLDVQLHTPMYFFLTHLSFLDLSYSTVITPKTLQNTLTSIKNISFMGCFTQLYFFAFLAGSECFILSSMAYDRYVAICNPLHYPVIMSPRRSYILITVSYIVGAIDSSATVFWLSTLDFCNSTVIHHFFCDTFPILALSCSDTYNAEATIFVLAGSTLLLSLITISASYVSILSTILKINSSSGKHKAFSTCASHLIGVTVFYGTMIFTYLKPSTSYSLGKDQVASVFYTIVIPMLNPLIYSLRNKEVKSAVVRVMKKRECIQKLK
Procedure, shortened: as §1

UniProt E9PVX1 = molecular target: T3, UniProt E9PVX1
T3 sequence (whole entry): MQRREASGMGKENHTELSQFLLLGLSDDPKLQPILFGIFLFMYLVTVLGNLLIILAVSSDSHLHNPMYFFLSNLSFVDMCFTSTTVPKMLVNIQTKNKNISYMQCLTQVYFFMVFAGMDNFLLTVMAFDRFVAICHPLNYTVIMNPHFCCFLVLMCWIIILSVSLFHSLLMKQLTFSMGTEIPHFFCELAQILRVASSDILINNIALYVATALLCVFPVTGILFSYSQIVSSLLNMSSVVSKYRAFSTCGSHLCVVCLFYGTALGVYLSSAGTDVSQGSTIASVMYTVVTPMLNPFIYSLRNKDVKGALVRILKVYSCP
Procedure, shortened: as §1

UniProt E9PZ66 = molecular target: T4, UniProt E9PZ66
T4 sequence (whole entry): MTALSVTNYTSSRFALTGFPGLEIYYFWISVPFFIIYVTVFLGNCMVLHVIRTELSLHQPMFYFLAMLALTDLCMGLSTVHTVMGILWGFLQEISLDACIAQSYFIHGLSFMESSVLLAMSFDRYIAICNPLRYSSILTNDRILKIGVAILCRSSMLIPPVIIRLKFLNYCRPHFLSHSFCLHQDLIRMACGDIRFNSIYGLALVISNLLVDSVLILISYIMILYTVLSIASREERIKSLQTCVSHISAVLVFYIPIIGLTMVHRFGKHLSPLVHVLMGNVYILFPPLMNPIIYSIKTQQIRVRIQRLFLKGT
Procedure, shortened: as §1

UniProt E9Q4X7 = molecular target: T5, UniProt E9Q4X7
T5 sequence (whole entry): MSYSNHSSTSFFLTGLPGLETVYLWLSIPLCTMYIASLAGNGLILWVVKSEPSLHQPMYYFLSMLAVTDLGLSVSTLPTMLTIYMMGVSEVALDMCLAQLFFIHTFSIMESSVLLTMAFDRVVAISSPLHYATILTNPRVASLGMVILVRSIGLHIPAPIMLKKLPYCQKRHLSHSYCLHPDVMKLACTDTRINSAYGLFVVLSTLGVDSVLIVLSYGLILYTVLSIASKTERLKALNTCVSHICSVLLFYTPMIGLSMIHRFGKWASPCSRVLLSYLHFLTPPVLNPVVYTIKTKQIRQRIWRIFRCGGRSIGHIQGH
Procedure, shortened: as §1

UniProt E9Q546 = molecular target: T6, UniProt E9Q546
T6 sequence (whole entry): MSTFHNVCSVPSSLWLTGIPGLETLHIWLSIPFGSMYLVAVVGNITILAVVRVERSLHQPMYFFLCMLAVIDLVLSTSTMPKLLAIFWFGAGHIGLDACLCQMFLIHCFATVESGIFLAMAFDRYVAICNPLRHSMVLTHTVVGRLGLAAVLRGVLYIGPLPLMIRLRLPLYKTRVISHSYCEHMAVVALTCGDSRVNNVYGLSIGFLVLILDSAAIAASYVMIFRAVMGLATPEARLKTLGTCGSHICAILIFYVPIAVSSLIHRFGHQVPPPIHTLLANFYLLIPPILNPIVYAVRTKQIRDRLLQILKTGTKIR
Procedure, shortened: as §1

UniProt E9Q6Z7 = molecular target: T7, UniProt E9Q6Z7
T7 sequence (whole entry): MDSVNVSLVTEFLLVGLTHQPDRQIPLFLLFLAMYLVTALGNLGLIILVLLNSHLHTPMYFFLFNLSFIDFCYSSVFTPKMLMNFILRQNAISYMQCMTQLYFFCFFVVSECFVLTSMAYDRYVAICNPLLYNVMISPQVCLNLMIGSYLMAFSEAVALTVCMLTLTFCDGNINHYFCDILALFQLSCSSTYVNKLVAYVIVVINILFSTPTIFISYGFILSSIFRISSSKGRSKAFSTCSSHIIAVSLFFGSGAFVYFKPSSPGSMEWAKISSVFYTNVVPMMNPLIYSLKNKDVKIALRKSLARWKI
Procedure, shortened: as §1

UniProt A2AVB5 = molecular target: T8, UniProt A2AVB5
T8 sequence (whole entry): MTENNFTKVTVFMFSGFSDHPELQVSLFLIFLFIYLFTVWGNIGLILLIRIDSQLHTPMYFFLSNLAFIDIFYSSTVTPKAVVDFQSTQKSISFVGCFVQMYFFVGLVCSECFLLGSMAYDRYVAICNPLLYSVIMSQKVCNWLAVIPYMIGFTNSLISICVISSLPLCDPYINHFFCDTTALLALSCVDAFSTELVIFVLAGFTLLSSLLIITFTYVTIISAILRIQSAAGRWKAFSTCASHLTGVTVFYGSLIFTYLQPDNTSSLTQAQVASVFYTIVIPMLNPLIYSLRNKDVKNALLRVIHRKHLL
Procedure, shortened: as §1

UniProt B2RVX8 = molecular target: T9, UniProt B2RVX8
T9 sequence (whole entry): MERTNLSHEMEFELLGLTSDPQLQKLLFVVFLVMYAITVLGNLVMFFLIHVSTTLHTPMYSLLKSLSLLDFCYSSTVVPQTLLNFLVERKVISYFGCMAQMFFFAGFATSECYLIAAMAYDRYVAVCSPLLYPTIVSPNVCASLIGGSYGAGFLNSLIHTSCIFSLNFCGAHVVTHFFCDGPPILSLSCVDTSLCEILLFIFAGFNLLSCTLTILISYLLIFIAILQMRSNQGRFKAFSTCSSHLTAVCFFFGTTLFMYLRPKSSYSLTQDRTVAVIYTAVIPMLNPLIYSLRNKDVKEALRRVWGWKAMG
Procedure, shortened: as §1

UniProt K7N609 = molecular target: T10, UniProt K7N609
T10 sequence (whole entry): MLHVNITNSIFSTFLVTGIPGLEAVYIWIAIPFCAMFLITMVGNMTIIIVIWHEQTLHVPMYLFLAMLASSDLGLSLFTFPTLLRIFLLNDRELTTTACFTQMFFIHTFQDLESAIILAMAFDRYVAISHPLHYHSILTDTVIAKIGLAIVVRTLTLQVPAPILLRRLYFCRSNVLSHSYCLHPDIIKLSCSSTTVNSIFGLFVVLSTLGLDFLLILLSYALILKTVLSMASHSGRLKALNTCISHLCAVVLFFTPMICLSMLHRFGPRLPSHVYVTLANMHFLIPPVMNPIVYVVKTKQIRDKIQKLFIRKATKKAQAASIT
Procedure, shortened: as §1

UniProt E1BM68 = molecular target: T11, UniProt E1BM68
T11 sequence (whole entry): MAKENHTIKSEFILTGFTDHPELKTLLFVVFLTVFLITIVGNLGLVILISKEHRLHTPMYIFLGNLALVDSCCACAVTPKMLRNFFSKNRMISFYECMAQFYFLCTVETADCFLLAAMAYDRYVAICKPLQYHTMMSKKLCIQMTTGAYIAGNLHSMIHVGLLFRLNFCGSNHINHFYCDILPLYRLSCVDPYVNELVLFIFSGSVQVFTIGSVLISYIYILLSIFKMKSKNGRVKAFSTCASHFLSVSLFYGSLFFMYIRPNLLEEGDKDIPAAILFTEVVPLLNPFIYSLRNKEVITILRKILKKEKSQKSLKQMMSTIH
Procedure, shortened: as §1

UniProt E9QAT7 = molecular target: T12, UniProt E9QAT7
T12 sequence (whole entry): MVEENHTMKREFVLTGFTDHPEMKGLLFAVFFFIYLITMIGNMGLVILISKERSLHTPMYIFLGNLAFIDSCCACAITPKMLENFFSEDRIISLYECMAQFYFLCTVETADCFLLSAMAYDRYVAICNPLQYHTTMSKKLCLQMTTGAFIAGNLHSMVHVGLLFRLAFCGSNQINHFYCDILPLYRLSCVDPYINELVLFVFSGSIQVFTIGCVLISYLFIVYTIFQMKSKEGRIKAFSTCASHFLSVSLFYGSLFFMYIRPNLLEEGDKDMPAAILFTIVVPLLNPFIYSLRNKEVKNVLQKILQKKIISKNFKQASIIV
Procedure, shortened: as §1

UniProt E9PX47 = molecular target: T13, UniProt E9PX47
T13 sequence (whole entry): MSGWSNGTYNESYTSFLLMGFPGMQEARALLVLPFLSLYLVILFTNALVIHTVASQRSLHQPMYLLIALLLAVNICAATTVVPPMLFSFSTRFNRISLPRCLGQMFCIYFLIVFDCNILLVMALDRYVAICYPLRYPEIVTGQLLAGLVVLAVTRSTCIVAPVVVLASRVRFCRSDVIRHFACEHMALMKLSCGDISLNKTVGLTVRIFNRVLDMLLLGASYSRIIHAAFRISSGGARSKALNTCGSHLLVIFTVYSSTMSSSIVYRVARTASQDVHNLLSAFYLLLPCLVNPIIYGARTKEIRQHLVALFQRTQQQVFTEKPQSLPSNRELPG
Procedure, shortened: as §1

UniProt E9PXN3 = molecular target: T14, UniProt E9PXN3
T14 sequence (whole entry): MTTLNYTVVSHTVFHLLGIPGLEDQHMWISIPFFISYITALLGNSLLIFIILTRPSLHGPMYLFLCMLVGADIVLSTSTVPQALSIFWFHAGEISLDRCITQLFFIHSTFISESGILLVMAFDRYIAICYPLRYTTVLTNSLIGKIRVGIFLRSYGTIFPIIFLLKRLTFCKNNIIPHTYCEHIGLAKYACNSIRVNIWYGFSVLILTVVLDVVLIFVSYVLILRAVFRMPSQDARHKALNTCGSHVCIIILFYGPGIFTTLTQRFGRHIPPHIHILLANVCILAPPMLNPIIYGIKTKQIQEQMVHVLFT
Procedure, shortened: as §1

Measured: odorant receptor agonist call;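 note: active if original authors judged signal statistically different from baseline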

C=C1C2CCC(C2)C1(C)C (stereo not drawn)
inactive: UniProt A2ATE5 | UniProt A2AVB0 | UniProt E9PVX1 | UniProt E9PZ66 | UniProt E9Q4X7 | UniProt E9Q546 | UniProt E9Q6Z7

CC(=O)OCc1ccccc1
not listed: UniProt E1BM68 | UniProt E9QAT7 | UniProt E9PX47 | UniProt E9PXN3
inactive: all other assays above

CCOC(=O)C(C)CC (stereo not drawn)
inactive: UniProt A2ATE5 | UniProt A2AVB0 | UniProt E9PVX1 | UniProt E9PZ66 | UniProt E9Q4X7 | UniProt E9Q546 | UniProt E9Q6Z7

CCCCCCC=CC=O
inactive: UniProt A2ATE5 | UniProt A2AVB0 | UniProt E9PVX1 | UniProt E9PZ66 | UniProt E9Q4X7 | UniProt E9Q546 | UniProt E9Q6Z7

COc1nccnc1C
inactive: UniProt A2ATE5 | UniProt A2AVB0 | UniProt E9PVX1 | UniProt E9PZ66 | UniProt E9Q4X7 | UniProt E9Q546 | UniProt E9Q6Z7

CCCCCCCCOC=O
inactive: UniProt A2ATE5 | UniProt A2AVB0 | UniProt E9PVX1 | UniProt E9PZ66 | UniProt E9Q4X7 | UniProt E9Q546 | UniProt E9Q6Z7

CC1(C)CC(=O)CC(=O)C1
inactive: UniProt A2ATE5 | UniProt A2AVB0 | UniProt E9PVX1 | UniProt E9PZ66 | UniProt E9Q4X7 | UniProt E9Q546 | UniProt E9Q6Z7

CCC(=O)O
not listed: UniProt E1BM68 | UniProt E9QAT7 | UniProt E9PX47 | UniProt E9PXN3
inactive: all other assays above

CCc1ccc(O)cc1
inactive: UniProt A2ATE5 | UniProt A2AVB0 | UniProt E9PVX1 | UniProt E9PZ66 | UniProt E9Q4X7 | UniProt E9Q546 | UniProt E9Q6Z7

COc1cnccn1
active: UniProt E1BM68
not listed: UniProt A2AVB5 | UniProt B2RVX8 | UniProt K7N609 | UniProt E9PX47 | UniProt E9PXN3
inactive: all other assays above

O=C([O-])CCCCCCCC(=O)[O-].[H+].[H+]
active: UniProt E9PX47
not listed: UniProt A2AVB5 | UniProt B2RVX8 | UniProt K7N609 | UniProt E1BM68 | UniProt E9QAT7
inactive: all other assays above

CCc1nccnc1CC
active: UniProt E1BM68 | UniProt E9QAT7
inactive: UniProt A2ATE5 | UniProt A2AVB0 | UniProt E9PVX1 | UniProt E9PZ66 | UniProt E9Q4X7 | UniProt E9Q546 | UniProt E9Q6Z7

CCSCC
inactive: UniProt A2ATE5 | UniProt A2AVB0 | UniProt E9PVX1 | UniProt E9PZ66 | UniProt E9Q4X7 | UniProt E9Q546 | UniProt E9Q6Z7

CC=C(C)C=O
inactive: UniProt A2ATE5 | UniProt A2AVB0 | UniProt E9PVX1 | UniProt E9PZ66 | UniProt E9Q4X7 | UniProt E9Q546 | UniProt E9Q6Z7

O=C(O)CCCCCBr
inactive: UniProt A2ATE5 | UniProt A2AVB0 | UniProt E9PVX1 | UniProt E9PXN3 | UniProt E9PZ66 | UniProt E9Q4X7 | UniProt E9Q546 | UniProt E9Q6Z7

Source: the M2OR odorant receptor database
